In ChEMBL document CHEMBL2346625 (Bioorg Med Chem, 2013):
In brackets after ≈: the same amount, converted by molar mass.

Tests used:
Streptococcus pyogenes = assay: Growth inhibition of Streptococcus pyogenes UMAA2616 at 50 uM relative to control; type: organism-based; settings: in vitro
Outline: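 Diluted 1:1000 into THY containing compound at 50 μM in 0.1% DMSO and grown in triplicate at 37 °C to OD600 ≈ 1.0. Growth given as OD600 test/DMSO control; mean of at least three experiments ± SD.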

Liver [1] = assay: (§1) Half life in mouse liver microsomes at 0.5 to 1 uM by LC-MS/MS analysis; type: ADME, Microsome; settings: microsomes, 1 µM
[2] = Kinetic solubility of the compound in aqueous Todd Hewitt bacterial media at 0.87 to 99 uM by UV/Vis spectrophotometry; type: physicochemical; settings: read-out: Kinetic_solubility
Outline: (§2)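 10 mM DMSO stocks serially diluted in DMSO, then added 1:100 to Todd-Hewitt broth at 37 °C, giving final 0.87–99 μM. Plate shaken, incubated 5 min at 37 °C, and OD600 read (n = 3). Solubility taken as the midpoint between the first concentration with OD600 ≥ 0.005 AU above background and the preceding concentration, ± half the interval.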

[3] = as §1; type: ADME, Microsome; settings: liver microsomes
Liver [4] = assay: Metabolic stability in mouse liver microsomes assessed as oxidation of compound; type: ADME, Microsome
[5] = Kinetic solubility of the compound in phosphate-buffered saline at 0.87 to 99 uM by UV/Vis spectrophotometry; type: physicochemical
Outline: as §2, with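 “PBS” for “Todd-Hewitt broth”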

[6] = biological target: T1, Streptokinase (Streptococcus pyogenes) (UniProt P96471); assay: Inhibition of Streptococcus pyogenes UMAA2616 streptokinase assessed as cleavage of S-2403 to colored product p-nitroaniline at 50 uM after 2 hrs relative to control
T1 sequence (whole entry): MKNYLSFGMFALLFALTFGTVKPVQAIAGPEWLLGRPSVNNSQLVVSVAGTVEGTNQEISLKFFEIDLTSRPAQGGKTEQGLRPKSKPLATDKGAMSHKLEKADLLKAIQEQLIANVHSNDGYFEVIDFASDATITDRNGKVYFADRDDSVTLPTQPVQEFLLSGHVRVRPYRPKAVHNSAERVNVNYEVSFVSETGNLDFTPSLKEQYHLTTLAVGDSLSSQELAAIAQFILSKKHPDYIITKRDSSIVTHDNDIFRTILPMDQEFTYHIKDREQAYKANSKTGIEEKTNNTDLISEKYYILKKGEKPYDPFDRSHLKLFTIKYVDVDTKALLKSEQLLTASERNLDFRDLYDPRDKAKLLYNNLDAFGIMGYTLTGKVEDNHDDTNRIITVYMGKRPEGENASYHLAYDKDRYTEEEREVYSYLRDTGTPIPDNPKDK
Outline: (§3)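 UMAA2616 grown in THY (0.1% DMSO, compound at 5 or 50 μM) at 37 °C to OD600 ≈ 1.0, then centrifuged. Supernatant mixed with PBS, human plasma and S-2403 plasmin substrate and incubated 2 h at 37 °C; A405 read. Activity came from a DMSO-culture standard curve, was corrected for growth by OD600 and expressed as test/control. Mean of at least three experiments ± SD.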

[7] = biological target: T1, Streptokinase (Streptococcus pyogenes); assay: Inhibition of Streptococcus pyogenes UMAA2616 streptokinase assessed as cleavage of S-2403 to colored product p-nitroaniline at 5 uM after 2 hrs relative to control; outline: as §3
Streptokinase = biological target: T2, Streptokinase (Streptococcus pyogenes, UniProt P96471)
T2 sequence (P96471 whole entry): T1 sequence (whole entry)

| SMILES | T/C (Streptococcus pyogenes) | t1/2 (Liver [1]) [min] | other results |
| --- | --- | --- | --- |
| CCn1c(SCCOC)nc2c(c1=O)C(C)(C)Cc1ccccc1-2 | 0.39 | 0.8 | – |
| C=CCn1c(SCc2ccccc2)nc2c(c1=O)C(C)(C)Cc1ccccc1-2 | – | – | solubility kinetic [2]: 9 µM (≈ 3.5 µg/mL) |
| C=CCn1c(SCC)nc2c(c1=O)C(C)(C)Cc1cc(OCCOC)ccc1-2 | 0.85 | – | – |
| CCSc1nc2c(c(=O)n1CC(F)(F)F)C(C)(C)Cc1ccc(OC)cc1-2 | 1.01 | – | half-life [3]: 3 min |
| C=CCn1c(NCC)nc2c(c1=O)C(C)(C)Cc1cc(CC(=O)OCC)ccc1-2 | 1.02 | – | – |
| C=CCn1c(SCCO)nc2c(c1=O)C(C)(C)Cc1ccccc1-2 | 0.06 | – | – |
| C=CCn1c(SCC(=O)OCC)nc2c(c1=O)C(C)(C)Cc1ccccc1-2 | 1.01 | – | – |
| C=CCn1c(SCC)nc2c(c1=O)C(C)(C)Cc1cc(OCCCCCCC)ccc1-2 | 1.05 | – | – |
| C=CCn1c(SC)nc2c(c1=O)C1(CCCCC1)Cc1ccccc1-2 | – | 13.5 | solubility kinetic [2]: 22 µM (≈ 7.76 µg/mL) |
| C=CCn1c(SCC)nc2c(c1=O)C(C)(C)Cc1cc(OCCCC)ccc1-2 | 0.87 | – | – |
| C=CCn1c(SCC(N)=O)nc2c(c1=O)C(C)(C)Cc1ccccc1-2 | 1 | < 2 | – |
| C=CCn1c(SCc2ccc(NC(C)=O)cc2)nc2c(c1=O)C1(CCCCC1)Cc1ccccc1-2 | 0.96 | – | – |
| C=CCn1c(SCCOC)nc2c(c1=O)C1(CCCCC1)Cc1ccccc1-2 | 0.99 | 6.4 | solubility kinetic [2]: 9 µM (≈ 3.57 µg/mL); Stability (Liver [4]): Stable |
| C=CCn1c(SCC#N)nc2c(c1=O)C(C)(C)Cc1ccccc1-2 | 1 | 20.6 | solubility kinetic [2]: 34.5 µM (≈ 11.6 µg/mL); solubility kinetic [5]: 3 µM (≈ 1.01 µg/mL) |
| C=CCn1c(SCCOC)nc2c(c1=O)C(C)(C)Cc1cc(C(=O)NCCc3c[nH]cn3)ccc1-2 | 0.99 | – | – |
| CCn1c(SCc2ccccc2)nc2c(c1=O)C1(CCCC1)Cc1ccccc1-2 | 1.07 | – | – |

| SMILES | T/C (Streptococcus pyogenes) | t1/2 (Liver [1]) [min] | other results |
| --- | --- | --- | --- |
| C=CCn1c(SCCOC)nc2c(c1=O)C(C)(C)Cc1cc(C(=O)NCc3ccccc3)ccc1-2 | 1.07 | – | – |
| C=CCn1c(NCC)nc2c(c1=O)C(C)(C)Cc1ccccc1-2 | 0.06 | 1.1 | – |
| C=CCn1c(OCC)nc2c(c1=O)C1(CCCCC1)Cc1ccccc1-2 | 1.02 | – | solubility kinetic [2]: 14.5 µM (≈ 5.08 µg/mL) |
| COCCSc1nc2c(c(=O)n1CCc1ccc(OC)cc1)C(C)(C)Cc1ccccc1-2 | 0.97 | – | T/C [6]: 0.61; half-life [3]: 9.4 min; T/C [7]: 0.71 |
| C=CCn1c(SCC)nc2c(c1=O)C(C)(C)Cc1cc(OCCc3ccccc3)ccc1-2 | 1.01 | – | – |
| C=CCn1c(OCC)nc2c(c1=O)C(C)(C)Cc1ccccc1-2 | 0.5 | 0.9 | – |
| C=CCn1c(NCC)nc2c(c1=O)C1(CCCCC1)Cc1ccccc1-2 | 0.32 | – | solubility kinetic [2]: 9 µM (≈ 3.15 µg/mL) |
| C=CCn1c(SCCCC)nc2c(c1=O)C1(CCCCC1)Cc1ccccc1-2 [CCG-2979] | 0.95 | 37.2 | solubility kinetic [2]: 9 µM (≈ 3.55 µg/mL); solubility kinetic [5]: 2 µM (≈ 0.789 µg/mL); IC50 (Streptokinase): > 50 µM |
| C=CCn1c(SCC)nc2c(c1=O)C(C)(C)Cc1ccc(OCCOC)cc1-2 | 1.02 | – | – |
| C=CCn1c(SCCOC)nc2c(c1=O)C(C)(C)Cc1ccccc1-2 | – | 1.7 | solubility kinetic [2]: 22.5 µM (≈ 8.02 µg/mL) |
| C=CCn1c(SCc2ccccc2)nc2c(c1=O)C1(CCCCC1)Cc1ccccc1-2 [CCG-102487] | 0.96 | 0.6 | solubility kinetic [2]: 9 µM (≈ 3.86 µg/mL); IC50 (Streptokinase): > 50 µM |
| C=CCn1c(SCCN(C)C)nc2c(c1=O)C1(CCCCC1)Cc1ccccc1-2 | 0.88 | – | – |
| C=CCn1c(SCc2ccc(OC)cc2)nc2c(c1=O)C1(CCCCC1)Cc1ccccc1-2 | 1.05 | – | – |
| C=CCn1c(SCCOC)nc2c(c1=O)C(C)(C)Cc1cc(C(=O)O)ccc1-2 | 0.86 | – | – |
| C=CCn1c(SCc2ccccn2)nc2c(c1=O)C(C)(C)Cc1ccccc1-2 | 1.05 | – | – |
